Data taken from ChEMBL document CHEMBL6092133, “Enhancing the therapeutic window for Spectinamide anti-tuberculosis Agents: Synthesis, Evaluation, and activation of phosphate prodrug 3408” (Bioorg Med Chem Lett, 2024).
The source made the active and inactive calls. The rule behind the calls is not given here.

Experiments:
[1] = Toxicity in Sprague-Dawley rat assessed as maximum tolerated dose administered via iv infusion for 30 mins; format: organism-based; details: in vivo
Summary of the method: (§1)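 Rats given single intravenous doses either as a bolus over 5 or 30 seconds or as a timed infusion (minutes, per line). The highest dose tolerated without acute toxicity was recorded as MTD in mg/kg.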

[2] = Toxicity in Sprague-Dawley rat assessed as maximum tolerated dose administered via iv infusion for 15 mins; format: organism-based; details: in vivo; summary of the method: as §1
[3] = Toxicity in Sprague-Dawley rat assessed as maximum tolerated dose administered as iv bolus injection for 30 sec; format: organism-based; details: in vivo; summary of the method: as §1
[4] = Toxicity in Sprague-Dawley rat assessed as maximum tolerated dose administered via iv infusion for 5 mins; format: organism-based; details: in vivo; summary of the method: as §1
[5] = Toxicity in Sprague-Dawley rat assessed as maximum tolerated dose administered as iv bolus injection for 5 sec; format: organism-based; details: in vivo; summary of the method: as §1
Bacterial 70S ribosome = test: Inhibition of ribosome-mediated protein synthesis in Mycobacterium smegmatis; format: subcellular, Mycolicibacterium smegmatis
[6] = Stability of compound in plasmaLyte A and milli-Q water mixture measured for >=6 hrs at room temperature by LC-MS/MS analysis; format: physicochemical; details: buffer
Summary of the method: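 Prodrug held in dosing vehicle alone at room temperature for at least 6 hours, with compound integrity monitored over time.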

[7] = (§2) Prodrug conversion in male Sprague-Dawley rat assessed as volume of distribution at steady state of 2-(5-chloropyridin-2-yl)-N-((2R,4R,4aS,5aR,6S,7S,8R,9S,9aR,10aS)-4a,7,9-trihydroxy-2-methyl-6,8-bis(methylamino)decahydro-2H-benzo[b]pyrano[2,3-e][1,4]dioxin-4-yl)acetamide at 10 mg/kg, iv administered as bolus injection and measured after 48 hrs by LC-MS/MS analysis; format: ADME, organism-based; details: in vivo
Summary of the method: (§3)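 Rats dosed once by 10 mg/kg i.v. bolus with either the parent spectinamide or the phosphate prodrug at an equivalent molar amount. Plasma parent-drug concentration-time profiles gave AUC, Cmax, clearance, Vss and terminal half-life, reported as mean ± spread.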

[8] = as §2, with “AUC” for “volume of distribution at steady state”; format: ADME, organism-based; details: in vivo; summary of the method: as §3
[9] = tested on: Mycobacterium tuberculosis; test: Antibacterial activity against Mycobacterium tuberculosis H37Rv by whole cell MIC assay; format: functional, organism-based
[10] = as §2, with “clearance” for “volume of distribution at steady state”; format: ADME, organism-based; details: in vivo; summary of the method: as §3
[11] = as §2, with “half-life” for “volume of distribution at steady state”; format: ADME, organism-based; details: in vivo; summary of the method: as §3
[12] = as §2, with “Cmax” for “volume of distribution at steady state”; format: ADME, organism-based; details: in vivo; summary of the method: as §3
[13] = Prodrug conversion in rat plasma assessed as 2-(5-chloropyridin-2-yl)-N-((2R,4R,4aS,5aR,6S,7S,8R,9S,9aR,10aS)-4a,7,9-trihydroxy-2-methyl-6,8-bis(methylamino)decahydro-2H-benzo[b]pyrano[2,3-e][1,4]dioxin-4-yl)acetamide formation by measuring half-life at 0.1 to 1 microg/ml; format: ADME, cell-free; details: dose 0.1-1 µg/ml
Summary of the method: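 Prodrug incubated in vitro in fresh rat plasma. Appearance of the parent drug was followed over time to give a conversion half-life.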

[14] = Cmax in male Sprague-Dawley rat at 10 mg/kg, iv administered as bolus injection and measured after 48 hrs by LC-MS/MS analysis; format: ADME, organism-based; details: in vivo; summary of the method: as §3
[15] = Volume of distribution at steady state in male Sprague-Dawley rat at 10 mg/kg, iv administered as bolus injection and measured after 48 hrs by LC-MS/MS analysis; format: ADME, organism-based; details: in vivo, read-out: Vdss; summary of the method: as §3
[16] = AUC in male Sprague-Dawley rat at 10 mg/kg, iv administered as bolus injection and measured after 48 hrs by LC-MS/MS analysis; format: ADME, organism-based; details: in vivo; summary of the method: as §3
[17] = Clearance in male Sprague-Dawley rat at 10 mg/kg, iv administered as bolus injection and measured after 48 hrs by LC-MS/MS analysis; format: ADME, organism-based; details: in vivo; summary of the method: as §3
[18] = Half life in male Sprague-Dawley rat at 10 mg/kg, iv administered as bolus injection and measured after 48 hrs by LC-MS/MS analysis; format: ADME, organism-based; details: in vivo; summary of the method: as §3

CN[C@@H]1[C@H](O)[C@H](NC)[C@H]2O[C@]3(O)[C@H](O[C@@H]2[C@H]1O)O[C@H](C)C[C@H]3NC(=O)Cc1ccc(Cl)cn1
MTD at 0.5 h [1]: 300 mg/kg
MTD at 0.25 h [2]: 150 mg/kg
MTD at 0.5 min [3]: 100 mg/kg
MTD at 5 min [4]: 100 mg/kg
MTD at 5 s [5]: 75 mg/kg

CN[C@@H]1[C@H](O)[C@H](NC)[C@H]2O[C@@]3(O)C(=O)C[C@@H](C)O[C@H]3O[C@@H]2[C@H]1O [SPECTINOMYCIN]
IC50 (Bacterial 70S ribosome): 1080 nM

CN[C@@H]1[C@H](O)[C@H](NC)[C@H]2O[C@]3(O)[C@H](O[C@@H]2[C@H]1O)O[C@H](C)C[C@H]3NC(=O)Cc1ccc(OP(=O)(O)O)cn1
Stability [6]: Stable
Vdss [7]: 0.322 L/kg
AUC [8]: 18500 ng·h/mL
Activity [9]: inactive
CL [10]: 9.1 mL/min/kg
t1/2 [11]: 23.4 min
Cmax [12]: 38900 ng/mL
IC50 (Bacterial 70S ribosome): 12200 nM
MTD at 5 s [5]: > 500 mg/kg
t1/2 [13]: 19 min

CN[C@@H]1[C@H](O)[C@H](NC)[C@H]2O[C@]3(O)[C@H](O[C@@H]2[C@H]1O)O[C@H](C)C[C@H]3NC(=O)Cc1ccc(O)cn1
MTD at 0.25 h [2]: > 500 mg/kg
MTD at 0.5 min [3]: 200 mg/kg
Cmax [14]: 47000 ng/mL
Vd [15]: 0.494 L/kg
IC50 (Bacterial 70S ribosome): 1790 nM
MTD at 5 min [4]: 350 mg/kg
AUC at 48 h [16]: 22000 ng·h/mL
clearance [17]: 7.72 mL/min/kg
half-life [18]: 23.5 min
MTD at 5 s [5]: 200 mg/kg
